The text below walks through data of article PMC4172508 (Bioorganic & medicinal chemistry, 2014).

Molecules are shown by their SMILES.

The subject of one series is liver. In words: Histopathological analysis on livers. The class given is in vivo. To be noted: 150 mg/kg once, livers harvested 48 h after treatment. The essentials: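 Mice received a single 150 mg/kg dose of test compound. Livers were harvested at 48 h, sectioned and examined histologically, with two mice per group.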
The next series deals with liver functions. In words: Serum liver enzyme levels. The class given is in vivo. To be noted: for serum liver enzyme activities: 25 mg/kd/day, each day for 8 days, blood 3 days after last treatment.
Series [1] can be described thus: Stability of powder during storage. The class given is physicochemical. To be noted: for time powder stable without detectable changes: non-evacuated container; for stability of powder (remaining): 37°C. The procedure, abridged: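 Powdered test compounds were stored at 4°C, room temperature (21°C) or 37°C. Aliquots were taken at time points and kept at −20°C. Each was dissolved in DMSO, diluted with 9 volumes of acetonitrile and analysed by C18 HPLC (acetonitrile/water gradient with 0.2% formic acid, UV 280 nm).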

Series [2] can be described thus: Stability of stock solution. To be noted: Solutol HS15 and ethyl alcohol. The class given is physicochemical. The essentials:
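Stock solution: 70 mg prodrug or 60 mg parent drug per ml of 75% (w/v) Solutol HS15 in ethanol (about 20% v/v ethanol). It was stored in capped brown glass tubes at room temperature or 4°C. At intervals, samples were diluted 100-fold in acetonitrile/water (4/1) for C18 HPLC with UV detection at 280 nm.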

Series [3] concerns H1299 cells. The experiment in a line: Cell viability, sulforhodamine B assay. The class given is cell-based. To be noted: H1299, 3 days after treatment. The procedure, abridged: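 Sulforhodamine B assay on the lung cancer line. Cells were exposed to a range of test compound concentrations, and viability was read 3 days after treatment. DMSO-treated control cells were set to 100. Values are mean ± SD of quadruplicate wells.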

The subject of series [4] is H157 cells. The experiment in a line: Cell viability, sulforhodamine B assay. The class given is cell-based. To be noted: H157, 3 days after treatment. The essentials: (§1)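 Human lung cancer cells were treated with a range of test-compound concentrations. Viability was read by sulforhodamine B assay 3 days after treatment. DMSO-treated control cells were set as 100. Values are mean ± SD of quadruplicate wells.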

Series [5] can be described thus: Tissue distribution in nude mice bearing Calu3 xenograft tumors. To be noted: 24 h. The class given is in vivo. The procedure, abridged: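 Nude mice (7–8 weeks) bearing subcutaneous Calu3 xenografts, one per group, received 60 mg/kg by tail vein in Solutol HS15/ethanol/0.9% NaCl. Mice were euthanised at 24 h. Liver, lungs, kidneys, spleen, small intestine and tumour were homogenised in methanol (50 mg/ml) on ice and mixed 1:1 with acetonitrile containing 0.2% formic acid and internal standard. Samples were centrifuged at 4°C and analysed by HPLC/MS.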

In a further series the test system is Balb/c mice. In words: Acute toxicity study. The class given is in vivo.
The subject of series [6] is Calu3 cells. In words: Cell viability, sulforhodamine B assay. The class given is cell-based, human. To be noted: Calu3, 3 days after treatment. The essentials: as §1
(In general: Sulforhodamine B stains cellular protein and so reports cell mass.)

Series [7] in a line: Release of NSC-743380 from esterified derivatives in PBS. The class given is physicochemical. To be noted: PBS pH 7.4, 0.5 mg/ml, 37°C. The procedure, abridged:
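Test compound was made to 0.5 mg/ml in PBS pH 7.4 containing 12% DMSO and 18% acetonitrile (diluted from a DMSO/acetonitrile stock). It was held in a 37°C water bath for up to 24 h. Aliquots were taken at 0–24 h, frozen at −20°C, diluted 50-fold in acetonitrile and run on C18 HPLC (acetonitrile/water gradient, 0.2% formic acid, UV 280 nm). Data come from one of two experiments.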

Series [8] in a line: Stability of injectable solution. The class given is physicochemical.
In series [9] the test system is H460 cells. In words: Cell viability, sulforhodamine B assay. The class given is cell-based. To be noted: H460, 3 days after treatment. The procedure, abridged: as §1
Series [10] concerns KRAS-mutant lung cancer cell line H157 xenografts. To be noted: cited from earlier work.
Series [11] deals with H460 cells. To be noted: previous study ref 5; cited from earlier work.
The test system of series [12] is Calu3 cells. To be noted: previous study ref 5; cited from earlier work.
The conditions of series [13]: especially in low-pH conditions; cited from earlier work.
For series [14] the following is noted: compared with oncrasin-60 (NSC-741909); cited from earlier work.
Series [15] relates to H1299 cells. To be noted: previous study ref 5; cited from earlier work.
For series [16], the system named is H157 cells. To be noted: previous study ref 5; cited from earlier work.
For series [17], the system named is human renal cancer cell line A498 xenograft. To be noted: compared with oncrasin-60 (NSC-741909); cited from earlier work.
[18] abbreviates: 150 mg/kg daily for 3 days, blood on day 6, surviving mice.
[19] abbreviates: animals treated with oncrasin-266, 60 mg/kg i.v.
Where [20] appears, read: 150 mg/kg i.p. daily for 3 days, 3 mice/group.
[21] abbreviates: 300 mg/kg i.p. on day 1 and day 2, 3 Balb/c mice/group.

Regarding `O=C(CC1CCCCC1)OCc1cn(Cc2cccc(Cl)c2)c2ccccc12` [oncrasin-266, [1-(3-chlorobenzyl)-1H-indol-3-yl]methyl 2-cyclohexylacetate], the “histopathological changes in liver” value with liver was “no obvious changes”. Moreover, in the series on liver functions, the “serum liver enzyme activities” value is reported as “mostly in normal ranges”. Also, the “blood alanine transaminase (ALT)” value in the series on liver functions (setting [18]) is “about 115 Units/L”. Moreover, the “blood alkaline phosphatase (ALP)” value in the series on liver functions (setting [18]) is on record as around 50 Units/L. The “time powder stable without detectable changes” value in series [1] (4°C) and in series [1] (room temperature) was “at least 90 days” throughout. Further, the “stability of powder (remaining)” value in series [1] (by day 90) is recorded as below 5%. Moreover, the “time stable in stock solution” value in series [2] (4°C) is reported as “at least 4 weeks”; in [2] (room temperature) it was “at least 2 weeks”. Further, the “anticancer activity (cell viability)” value in the series on H1299 cells [3] is recorded as “resistant”; with H157 cells [4], “equivalent anticancer activity as NSC743380”; in the series on Calu3 cells [6], “equivalent anticancer activity as NSC743380”; in the series on H460 cells [9] it was “equivalent anticancer activity as NSC743380”. In addition, the “oncrasin-266 detected in the liver” value in series [5] (setting [19]) was “high concentration”. Moreover, the “survival / death of mice” value with Balb/c mice (setting [20]) is “none of the oncrasin-266-treated mice died”; in the series on Balb/c mice (setting [21]), “one died on day 4 and the remaining two survived for at least 2 weeks”. The tolerability in vivo entry with Balb/c mice (150-300 mg/kg i.p., mice) was “better tolerated than NSC-743380”. The “time to complete the release of NSC-743380” value in series [7] is recorded as “about 6 hours”. The “release of NSC-743380 from oncrasin-266” value in series [8] (injectable solution, 7 hours, 37°C) is recorded as “higher than 10%”. Moreover, the “oncrasin-266 hydrolyzed to release NSC-743380” value in series [8] (injectable solution, within 7 hours, room temperature) is “about 10%”.
As to `OCc1cn(Cc2cccc(Cl)c2)c2ccccc12` [NSC-743380], in series [10], the “in vivo tumor suppression” value is on record as “significant in vivo tumor suppression”. The “sensitivity of cells to NSC743380 therapy” value in the series with H460 cells [11] was “highly sensitive”; with Calu3 cells [12] it was “highly sensitive”; in the series with H1299 cells [15], “resistant”; with H157 cells [16], “highly sensitive”. Besides, the “histopathological changes in liver” value in the series with liver is listed as “liver cell damage (necrosis) was obvious”. In addition, the “serum liver enzyme activities” value with liver functions is given as “mostly in normal ranges”. In addition, in the series with liver functions (setting [18]), the “blood alanine transaminase (ALT)” value is listed as “about 1936 Units/L”. In addition, in [1] (over 14 days), the “stability of powder (remaining)” value was below 5%. For the same molecule, the “time stable in stock solution” value in [2] (room temperature) is listed as “at least 1 weeks”. Moreover, the “anticancer activity (cell viability)” value in the series on H1299 cells [3] was “resistant”. In series [5] (setting [19]), the “tissues in which NSC-743380 was detectable” value was “liver, lungs, kidneys, and subcutaneous tumor tissue”. Also, the “tissues in which NSC-743380 was detected” value in series [5] (mice treated with NSC-743380, 60 mg/kg i.v.) was “lungs, intestine, and subcutaneous tumor tissue”. In addition, the “behaviour in solutions with water” value in series [13] is “tends to form dimers in solutions with water and loses activity”. The “maximum tolerated dose / tolerability” value in series [14] is “much better tolerated”. Besides, the entries for the “survival / death of mice” value with Balb/c mice (setting [20]) and with Balb/c mice (setting [21]) were “Two mice in the NSC-743380-treated group died on day 5” and “All three mice injected with NSC-743380 died on day 3”, respectively. Moreover, the “anticancer activity in xenograft tumor model” value in series [17] was “more effective anticancer activity”. The “loss in injectable solution” value in [8] (37°C, 7 h) is recorded as “more than 20%”. The “change in injectable solution” value in series [8] (room temperature, 7 h) was “little change”.
